Data as given in ChEMBL document CHEMBL4308921, “Structure-Activity Relationships of Central Nervous System Penetration by Fatty Acid Amide Hydrolase (FAAH)-Targeted Thyromimetic Prodrugs” (ACS Med Chem Lett, 2019).
The source made the active and inactive calls. No cut-off for these calls is given here.

How the values were obtained:
[1] = AUC (0 to 24 hrs) in C57BL/6 mouse brain assessed as sobetirome level at 9.15 umol/kg, po via gavage by LC-MS/MS analysis; format: ADME, organism-based; parameters: dose 9.15 umol/kg, time < 24 hr, route oral; details: in vivo
[2] = molecular target: T1, Thyroid hormone receptor alpha (Homo sapiens) (UniProt P10827); experiment: Agonist activity at human TRalpha treated at 1 hr post FAAH inhibitor PF-3845 treatment and measured after 24 hrs by cell based luciferase reporter gene assay
T1 sequence (whole entry): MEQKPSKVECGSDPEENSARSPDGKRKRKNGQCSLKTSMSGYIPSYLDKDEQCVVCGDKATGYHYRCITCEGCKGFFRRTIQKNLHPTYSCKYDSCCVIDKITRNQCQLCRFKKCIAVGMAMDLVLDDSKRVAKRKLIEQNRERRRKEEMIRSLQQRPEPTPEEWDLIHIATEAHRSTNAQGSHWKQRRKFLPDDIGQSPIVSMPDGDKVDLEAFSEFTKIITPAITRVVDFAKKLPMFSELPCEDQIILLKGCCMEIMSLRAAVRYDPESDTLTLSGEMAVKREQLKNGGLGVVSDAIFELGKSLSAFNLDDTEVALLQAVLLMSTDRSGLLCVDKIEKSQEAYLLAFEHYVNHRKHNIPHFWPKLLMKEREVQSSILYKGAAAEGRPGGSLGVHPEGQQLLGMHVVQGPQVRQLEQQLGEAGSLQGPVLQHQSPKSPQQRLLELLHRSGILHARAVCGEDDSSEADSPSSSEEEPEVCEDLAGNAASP
Outline: (§1)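 A plate-based luciferase reporter assay measured TRα or TRβ activation as dose-response curves, run in the presence of the FAAH inhibitor PF-3845. Data are mean ± SEM, n = 3.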

[3] = Prodrug activation in C57BL/6 mouse brain assessed as FAAH-mediated sobetirome formation at 3.05 umol/kg, ip after 1 hr by LC-MS/MS analysis; format: organism-based; details: in vivo
[4] = Prodrug activation in C57BL/6 mouse serum assessed as FAAH-mediated sobetirome formation at 3.05 umol/kg, ip after 1 hr by LC-MS/MS analysis; format: organism-based; details: in vivo
[5] = Brain to serum permeability coefficient, Kp of the compound in C57BL/6 mouse assessed as sobetirome level at 3.05 umol/kg, ip after 1 hr by LC-MS/MS analysis; format: ADME, organism-based
[6] = Oral bioavailability in C57BL/6 mouse at 9.15 umol/kg administered via gavage by LC-MS/MS analysis; format: ADME, organism-based; details: in vivo
[7] = Tmax in C57BL/6 mouse serum assessed as sobetirome level at 9.15 umol/kg, iv by LC-MS/MS analysis; format: ADME, organism-based; details: in vivo
[8] = AUC (0 to 24 hrs) in C57BL/6 mouse brain assessed as sobetirome level at 9.15 umol/kg, iv by LC-MS/MS analysis; format: ADME, organism-based; parameters: dose 9.15 umol/kg, time < 24 hr, route intravenous; details: in vivo
[9] = molecular target: T2, Fatty-acid amide hydrolase 1 (Homo sapiens, UniProt O00519); experiment: Prodrug activation in COS7 cells overexpressing human FAAH assessed as FAAH-mediated sobetirome formation by measuring compound hydrolysis rate at 100 uM by LC-MS/MS analysis; format: cell-based
T2 sequence (O00519 whole entry): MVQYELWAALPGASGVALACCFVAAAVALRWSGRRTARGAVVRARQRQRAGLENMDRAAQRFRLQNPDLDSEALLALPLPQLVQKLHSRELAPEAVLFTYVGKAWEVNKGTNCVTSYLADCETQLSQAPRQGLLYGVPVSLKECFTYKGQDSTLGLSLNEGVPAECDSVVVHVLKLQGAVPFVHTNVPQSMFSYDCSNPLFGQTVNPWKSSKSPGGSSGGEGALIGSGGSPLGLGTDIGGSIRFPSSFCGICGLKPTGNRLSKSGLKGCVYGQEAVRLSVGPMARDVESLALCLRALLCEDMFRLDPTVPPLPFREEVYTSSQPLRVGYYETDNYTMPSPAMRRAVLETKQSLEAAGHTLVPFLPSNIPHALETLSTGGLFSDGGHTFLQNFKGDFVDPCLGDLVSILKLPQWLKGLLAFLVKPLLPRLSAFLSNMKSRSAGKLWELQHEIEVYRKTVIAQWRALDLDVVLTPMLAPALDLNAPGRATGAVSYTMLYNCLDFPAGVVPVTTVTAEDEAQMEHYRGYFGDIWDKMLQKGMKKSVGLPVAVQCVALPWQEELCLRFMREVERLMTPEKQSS
Outline: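 Hydrolysis kinetics were measured in homogenate of COS-7 cells overexpressing human FAAH, with prodrug substrate at 100 µM. Rate is given as nmol mg-1 min-1, mean ± SEM, n = 3.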

[10] = Tmax in C57BL/6 mouse brain assessed as sobetirome level at 9.15 umol/kg, iv by LC-MS/MS analysis; format: ADME, organism-based; details: in vivo
[11] = Terminal half life in C57BL/6 mouse at 9.15 umol/kg, iv by LC-MS/MS analysis; format: ADME, organism-based; details: in vivo, read-out: beta t1/2 (converted)
[12] = Brain to serum permeability coefficient, Kp of the compound in C57BL/6 mouse assessed as sobetirome level at 9.15 umol/kg, po via gavage measured up to 24 hrs by LC-MS/MS analysis; format: ADME, organism-based
[13] = Brain to serum permeability coefficient, Kp of the compound in C57BL/6 mouse assessed as sobetirome level at 9.15 umol/kg, iv measured up to 24 hrs by LC-MS/MS analysis; format: ADME, organism-based
[14] = molecular target: T3, Thyroid hormone receptor beta (Homo sapiens) (UniProt P10828); experiment: Agonist activity at human TRbeta treated at 1 hr post FAAH inhibitor PF-3845 treatment and measured after 24 hrs by cell based luciferase reporter gene assay; outline: as §1
T3 sequence (whole entry): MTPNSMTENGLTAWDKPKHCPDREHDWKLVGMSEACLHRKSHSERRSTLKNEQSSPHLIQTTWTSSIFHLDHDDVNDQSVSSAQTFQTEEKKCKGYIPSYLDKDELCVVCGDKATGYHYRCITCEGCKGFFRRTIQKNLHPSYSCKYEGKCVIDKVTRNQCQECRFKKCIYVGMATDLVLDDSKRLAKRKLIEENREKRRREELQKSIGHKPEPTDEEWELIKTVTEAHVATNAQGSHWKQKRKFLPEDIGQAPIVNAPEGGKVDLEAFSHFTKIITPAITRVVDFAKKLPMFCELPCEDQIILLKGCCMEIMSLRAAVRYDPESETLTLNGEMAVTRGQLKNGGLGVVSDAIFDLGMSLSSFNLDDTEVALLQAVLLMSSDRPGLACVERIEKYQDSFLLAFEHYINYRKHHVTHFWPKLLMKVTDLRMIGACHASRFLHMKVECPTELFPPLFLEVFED

[15] = Clearance in C57BL/6 mouse at 9.15 umol/kg, iv by LC-MS/MS analysis; format: ADME, organism-based; details: in vivo

AUC [1]: 378 ng·h/g | Activity [2]: Active | Drug uptake [3]: 53.1 ng/g | Drug uptake [4]: 17.2 ng/g | Kp [5]: 3.17 | bioavailability [6]: 19.5% | Tmax [7]: 0.5 h | AUC [8]: 694 ng·h/g | Drug metabolism [9]: 3.2 nmol/mg/min | Tmax [10]: 0.5 h | half-life [11]: 8.8 h | Kp [12]: 0.44 | Kp [13]: 0.82 | Activity [14]: Active | clearance [15]: 91.7 mL/min/kg
Structure (SMILES): CNC(=O)COc1cc(C)c(Cc2ccc(O)c(C(C)C)c2)c(C)c1
